Measured values taken from ChEMBL document CHEMBL3124843, “Synthesis, cytostatic, antimicrobial, and anti-HCV activity of 6-substituted 7-(het)aryl-7-deazapurine ribonucleosides” (J Med Chem, 2014).
Calls of active or inactive are those of the source. How the calls were made is not given here.

Tests used:
[1] = Cytotoxicity against human HuH7 cells infected with Hepatitis C virus subtype 2a; assay type: cell-based, Huh-7
Hepatitis C virus [2] = assay: Antiviral activity against Hepatitis C virus subtype 2a infected in human HuH7 cells; assay type: functional, organism-based, Hepacivirus hominis; details: genotype 2a, Huh-7
[3] = Cytotoxicity against human HuH7 cells infected with Hepatitis C virus subtype 1b; assay type: cell-based, Huh-7
Hepatitis C virus [4] = assay: Antiviral activity against Hepatitis C virus subtype 1b infected in human HuH7 cells; assay type: functional, organism-based, Hepacivirus hominis; details: genotype 1b, Huh-7
Candida tropicalis = assay: Antifungal activity against Candida tropicalis after 48 hrs; assay type: functional, organism-based
Pichia kudriavzevii = assay: Antifungal activity against Candida crusei after 48 hrs; assay type: functional, organism-based
Candida parapsilosis = assay: Antifungal activity against Candida parapsilosis after 48 hrs; assay type: functional, organism-based
Candida albicans = assay: Antifungal activity against Candida albicans after 48 hrs; assay type: functional, organism-based
Pseudomonas aeruginosa [5] = assay: Antibacterial activity against multi-resistant Pseudomonas aeruginosa A/16575 after 24 hrs; assay type: functional, organism-based
Escherichia coli [6] = assay: Antibacterial activity against multi-resistant Escherichia coli C/16702 after 24 hrs; assay type: functional, organism-based
[7] = system: Staphylococcus haemolyticus; assay: Antibacterial activity against methicillin-resistant Staphylococcus haemolyticus A/16568 after 24 hrs; assay type: functional, organism-based
Staphylococcus aureus [8] = assay: Antibacterial activity against methicillin-resistant Staphylococcus aureus MRSA 4591 after 24 hrs; assay type: functional, organism-based
Pseudomonas aeruginosa [9] = assay: Antibacterial activity against Pseudomonas aeruginosa CCM 3955 after 24 hrs; assay type: functional, organism-based
Escherichia coli [10] = assay: Antibacterial activity against Escherichia coli CCM 3954 after 24 hrs; assay type: functional, organism-based
Staphylococcus aureus [11] = assay: Antibacterial activity against Staphylococcus aureus CCM 3953 after 24 hrs; assay type: functional, organism-based
Enterococcus faecalis = assay: Antibacterial activity against Enterococcus faecalis CCM 4224 after 24 hrs; assay type: functional, organism-based
[12] = Antiproliferative activity against human HeLaS3 cells after 72 hrs by XTT assay; assay type: functional, cell-based; details: HeLa S3, 72 h
Method in brief: (§1)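 Antiproliferative test on HL-60 promyelocytic leukemia and HeLa S3 cervical carcinoma cells growing in liquid suspension.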

HL-60 = assay: Antiproliferative activity against human HL60 cells after 72 hrs by XTT assay; assay type: functional, cell-based; details: HL-60, 72 h; method in brief: as §1
HepG2 = assay: Antiproliferative activity against human HepG2 cells after 72 hrs by XTT assay; assay type: functional, cell-based; details: HepG2, 72 h
MRC5 = assay: Cytostatic activity against human MRC5 cells after 72 hrs by MTT assay; assay type: ADME, cell-based; details: MRC5, 72 h
Method in brief: (§2)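 IC50 is the concentration that cuts cell growth by 50%, read by quantitative metabolic MTT staining after a 3-day treatment. The resistant sublines were made by raising the concentration of the cytotoxic drug step by step. CEM-DNR-bulk (daunorubicin-selected) stably overexpresses mrp-1. K562-TAX (paclitaxel-selected) expresses only mdr-1. HCT116p53−/− carries null p53 alleles. BJ and MRC-5 are nonmalignant fibroblasts.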

BJ = assay: Cytostatic activity against human BJ cells after 72 hrs by MTT assay; assay type: ADME, cell-based; method in brief: as §2
HCT-116 [13] = assay: Cytostatic activity against p53-deficient human HCT116 cells after 72 hrs by MTT assay; assay type: functional, cell-based; details: HCT-116, 72 h; method in brief: as §2
HCT-116 [14] = assay: Cytostatic activity against human HCT116 cells after 72 hrs by MTT assay; assay type: functional, cell-based; details: HCT-116, 72 h; method in brief: as §2
A549 = assay: Cytostatic activity against human A549 cells after 72 hrs by MTT assay; assay type: functional, cell-based; details: A549, 72 h; method in brief: as §2
K562 [15] = assay: Cytostatic activity against paclitaxel-resistant human K562 cells after 72 hrs by MTT assay; assay type: functional, cell-based; details: K562, 72 h; method in brief: as §2
K562 [16] = assay: Cytostatic activity against human K562 cells after 72 hrs by MTT assay; assay type: functional, cell-based; details: K562, 72 h; method in brief: as §2
[17] = Cytostatic activity against human CEM-DNR-bulk cells after 72 hrs by MTT assay; assay type: functional, cell-based; method in brief: as §2
CCRF-CEM = assay: Cytostatic activity against human CCRF-CEM cells after 72 hrs by MTT assay; assay type: functional, cell-based; method in brief: as §2

Structure (SMILES) | CC50 [1] | EC50 (Hepatitis C virus [2]) | CC50 [3] | EC50 (Hepatitis C virus [4]) | Activity (Candida tropicalis) | Activity (Pichia kudriavzevii) | Activity (Candida parapsilosis) | Activity (Candida albicans) | Activity (Pseudomonas aeruginosa [5]) | Activity (Escherichia coli [6]) | Activity [7] | Activity (Staphylococcus aureus [8]) | Activity (Pseudomonas aeruginosa [9]) | Activity (Escherichia coli [10]) | Activity (Staphylococcus aureus [11]) | Activity (Enterococcus faecalis) | IC50 [12] | IC50 (HL-60) | IC50 (HepG2) | IC50 (MRC5) | other results
Cc1nc(N)c2c(-c3ccco3)cn([C@@H]3O[C@H](CO)[C@@H](O)[C@H]3O)c2n1 | > 44 µM | > 44 µM | > 44 µM | > 44 µM | inactive | inactive | inactive | inactive | inactive | inactive | inactive | inactive | inactive | inactive | inactive | inactive | > 20 µM | > 20 µM | > 20 µM | > 100 µM | IC50 (BJ): > 100 µM; IC50 (HCT-116 [13]): > 20 µM; IC50 (HCT-116 [14]): > 20 µM; IC50 (A549): > 20 µM; IC50 (K562 [15]): > 20 µM; IC50 (K562 [16]): > 20 µM; IC50 [17]: > 20 µM; IC50 (CCRF-CEM): > 100 µM
CNc1ncnc2c1c(-c1ccoc1)cn2[C@@H]1O[C@H](CO)[C@@H](O)[C@H]1O | > 44 µM | > 44 µM | > 44 µM | 35.9 µM | inactive | inactive | inactive | inactive | inactive | inactive | inactive | inactive | inactive | inactive | inactive | inactive | > 20 µM | > 15 µM | > 20 µM | > 100 µM | IC50 (BJ): 96.3 µM; IC50 (HCT-116 [13]): > 20 µM; IC50 (HCT-116 [14]): > 20 µM; IC50 (A549): > 20 µM; IC50 (K562 [15]): > 20 µM; IC50 (K562 [16]): > 20 µM; IC50 [17]: > 20 µM; IC50 (CCRF-CEM): > 20 µM
C#Cc1cn([C@@H]2O[C@H](CO)[C@@H](O)[C@H]2O)c2ncnc(OC)c12 | > 44 µM | > 44 µM | > 44 µM | 0.18 µM | inactive | inactive | inactive | inactive | inactive | inactive | inactive | inactive | inactive | inactive | inactive | inactive | 1.73 µM | 0.19 µM | 12.7 µM | > 100 µM | IC50 (BJ): 98.4 µM; IC50 (HCT-116 [13]): 5.14 µM; IC50 (HCT-116 [14]): 4.06 µM; IC50 (A549): 8.16 µM; IC50 (K562 [15]): 0.38 µM; IC50 (K562 [16]): 0.3 µM; IC50 [17]: 3.49 µM; IC50 (CCRF-CEM): > 20 µM
COc1nc(N)nc2c1c(-c1cc3ccccc3o1)cn2[C@@H]1O[C@H](CO)[C@@H](O)[C@H]1O | > 44 µM | 20.7 µM | > 44 µM | 8.98 µM | inactive | inactive | inactive | inactive | inactive | inactive | inactive | inactive | inactive | inactive | inactive | inactive | > 20 µM | > 20 µM | > 20 µM | 22.7 µM | IC50 (BJ): 25.6 µM; IC50 (HCT-116 [13]): > 20 µM; IC50 (HCT-116 [14]): > 20 µM; IC50 (A549): > 20 µM; IC50 (K562 [15]): 15.5 µM; IC50 (K562 [16]): 14.6 µM; IC50 [17]: 16.7 µM; IC50 (CCRF-CEM): 12.7 µM
Cc1ncnc2c1c(-c1ccsc1)cn2[C@@H]1O[C@H](CO)[C@@H](O)[C@H]1O | > 44 µM | > 44 µM | > 44 µM | 4.47 µM | inactive | inactive | inactive | inactive | inactive | inactive | inactive | inactive | inactive | inactive | inactive | inactive | 14.3 µM | 0.35 µM | 4.72 µM | > 100 µM | IC50 (BJ): 96.9 µM; IC50 (HCT-116 [13]): 1.43 µM; IC50 (HCT-116 [14]): 0.46 µM; IC50 (A549): > 20 µM; IC50 (K562 [15]): 5.55 µM; IC50 (K562 [16]): 0.32 µM; IC50 [17]: 8.56 µM; IC50 (CCRF-CEM): 11.2 µM
O=c1[nH]cnc2c1c(-c1ccsc1)cn2[C@@H]1O[C@H](CO)[C@@H](O)[C@H]1O | > 44 µM | > 44 µM | > 44 µM | 14.3 µM | inactive | inactive | inactive | inactive | inactive | inactive | inactive | inactive | inactive | inactive | inactive | inactive | > 20 µM | 12 µM | > 15 µM | > 100 µM | IC50 (BJ): > 100 µM; IC50 (HCT-116 [13]): > 20 µM; IC50 (HCT-116 [14]): > 20 µM; IC50 (A549): > 20 µM; IC50 (K562 [15]): > 20 µM; IC50 (K562 [16]): > 20 µM; IC50 [17]: > 20 µM; IC50 (CCRF-CEM): 14.5 µM
CSc1ncnc2c1c(-c1cccs1)cn2[C@@H]1O[C@H](CO)[C@@H](O)[C@H]1O | > 44 µM | > 44 µM | > 44 µM | 5.42 µM | inactive | inactive | inactive | inactive | inactive | inactive | inactive | inactive | inactive | inactive | inactive | inactive | 1.96 µM | 1.13 µM | > 20 µM | > 100 µM | IC50 (BJ): 96.9 µM; IC50 (HCT-116 [13]): > 20 µM; IC50 (HCT-116 [14]): > 20 µM; IC50 (A549): > 20 µM; IC50 (K562 [15]): > 20 µM; IC50 (K562 [16]): 11.6 µM; IC50 [17]: > 20 µM; IC50 (CCRF-CEM): > 20 µM
CN(C)c1ncnc2c1ccn2[C@@H]1O[C@H](CO)[C@@H](O)[C@H]1O | > 44 µM | 0.97 µM | > 44 µM | 0.27 µM | inactive | inactive | inactive | inactive | inactive | inactive | inactive | inactive | inactive | inactive | inactive | inactive | 10.6 µM | 0.87 µM | 1.81 µM | 58.2 µM | IC50 (BJ): 5.3 µM; IC50 (HCT-116 [13]): 5.09 µM; IC50 (HCT-116 [14]): 18.4 µM; IC50 (A549): > 20 µM; IC50 (K562 [15]): 0.89 µM; IC50 (K562 [16]): 5.28 µM; IC50 [17]: 2.6 µM; IC50 (CCRF-CEM): 0.63 µM
CNc1ncnc2c1c(-c1cccs1)cn2[C@@H]1O[C@H](CO)[C@@H](O)[C@H]1O | > 44 µM | > 44 µM | > 44 µM | > 44 µM | inactive | inactive | inactive | inactive | inactive | inactive | inactive | inactive | inactive | inactive | inactive | inactive | > 20 µM | > 20 µM | > 20 µM | > 100 µM | IC50 (BJ): > 100 µM; IC50 (HCT-116 [13]): > 20 µM; IC50 (HCT-116 [14]): > 20 µM; IC50 (A549): > 20 µM; IC50 (K562 [15]): > 20 µM; IC50 (K562 [16]): > 20 µM; IC50 [17]: > 20 µM; IC50 (CCRF-CEM): > 20 µM
